Screening data as filed in PubChem BioAssay.
Shown are actives, neighbours in structure and some others; about 3.5% of the full set was active somewhere.
MrgX1 antagonist – antagonists of human MrgX1 receptor. Q96LB2. MRGX1-HEK293 calcium flux, Fluo-4, BAM8-22 antagonism; stronger effect = lower value. B-score at 10 µM. actives 1.3% (n = 310,000). AID 588676;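 active means calcium-response B-score plate-corrected more than 3 library SD below zero, starting fluorescence within 5 deviations, no agonist response on first addition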;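 further: peak minus trough fluorescence over baseline after final BAM8-22 challenge near maximal dose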
Target sequence (Q96LB2 whole entry, looked up): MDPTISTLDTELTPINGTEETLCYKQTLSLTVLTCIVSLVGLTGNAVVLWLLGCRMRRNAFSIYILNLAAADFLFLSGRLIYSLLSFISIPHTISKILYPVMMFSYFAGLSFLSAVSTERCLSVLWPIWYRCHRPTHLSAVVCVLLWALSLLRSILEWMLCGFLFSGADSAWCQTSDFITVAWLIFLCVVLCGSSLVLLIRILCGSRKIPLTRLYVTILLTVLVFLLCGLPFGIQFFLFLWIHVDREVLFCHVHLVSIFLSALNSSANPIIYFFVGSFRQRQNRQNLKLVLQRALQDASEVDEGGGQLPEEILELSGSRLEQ
RGS4 act – RGS4 potentiation or activation | HEK293 M3R/inducible RGS4, carbachol calcium flux Fluo4; stronger effect = lower value | B-score at 10 µM | actives 0.92% (n = 310,000) | AID 463111;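 active means B-score of the integrated calcium signal more than 4 SD below the library mean, with starting fluorescence not abnormally high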;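 further: negative B-score means reduced calcium response which marks RGS4 activation or potentiation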
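System – HEK293 FlpIn-TREx cells, stable M3R, doxycycline-inducible RGS4 · Reagent – ECmax carbachol challenge · Times – compound preincubation 20 min at room temperature before agonist · Technique – Fluo4 fluorescence kinetic imaging of calcium · Measure – B score of integrated Fluo4 ratio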
MrgX1 PAM – allosterically activates human MrgX1 receptor signaling | B-score at 10 µM | MrgX1-HEK293, Fluo-4 calcium flux, FDSS; stronger effect = higher value | actives 0.63% (n = 310,000) | AID 588675;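 active means plate-corrected calcium response at least 3 library SD above typical, normal starting fluorescence, not activating the receptor alone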;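 further: compound read alongside a low EC10 to EC30 dose of BAM8-22 agonist; peak minus trough fluorescence over baseline measured at the second addition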
MrgX1 ag – human MrgX1 receptor agonism, primary screen | Q96LB2 | MrgX1-HEK293 cells, Fluo-4 calcium fluorescence, agonist mode; stronger effect = higher value | B-score at 10 µM | actives 0.44% (n = 310,000) | AID 588627;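 active means calcium response B-score plate-corrected fluorescence ratio at least 3 library SD, with starting fluorescence B-score inside 5 SD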
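Test system: HEK293 cells stably expressing human MrgX1 receptor; amount: 15,000 cells per well; doses: compound delivered in addition one of three; times: overnight plating before 1 h dye loading; detection: Fluo-4 NW calcium-flux fluorescence, kinetic read; read-out basis: B-scored fluorescence response ratio; controls: positive and negative controls per plate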
RGS4 block – human RGS4 inhibition. HEK293 M3R/RGS4 inducible, Fluo-4 calcium flux; stronger effect = higher value; triggered by carbachol at its EC20. B-score at 10 µM. actives 0.45% (n = 310,000);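 active means B-score, a plate-corrected calcium signal, over three deviations above library mean, with baseline fluorescence within five deviations of library mean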;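 further: RGS4 expression induced by doxycycline in cells with stable M3 receptor; B-score is computed from the integrated fluorescence ratio over baseline after carbachol; higher B-score means a larger calcium signal and so more RGS4 inhibition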
Target sequence (P49798 whole entry, looked up): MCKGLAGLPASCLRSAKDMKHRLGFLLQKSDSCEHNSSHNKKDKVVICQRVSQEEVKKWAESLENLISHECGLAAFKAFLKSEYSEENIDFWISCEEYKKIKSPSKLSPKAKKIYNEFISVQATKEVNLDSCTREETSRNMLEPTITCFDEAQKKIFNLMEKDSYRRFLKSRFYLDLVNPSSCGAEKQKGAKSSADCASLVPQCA
Numbers stand for hits; – = inactive; · = not tested or not shown.

SMILES	MrgX1 antagonist	RGS4 act	MrgX1 PAM	MrgX1 ag	RGS4 block
O=C(Nc1ccc(S(=O)(=O)Nc2ncccn2)cc1)c1ccc(Cl)c([N+](=O)[O-])c1	–	–	–	–	–
O=P(CCCCCCCCCP(=O)(c1ccccc1)c1ccccc1)(c1ccccc1)c1ccccc1	–	-7	–	–	–
COc1ccc(OC)c(N(CC(N)=O)S(=O)(=O)c2ccc(OC)c(OC)c2)c1	–	–	12	–	–
Cc1ccc(-c2cc(-c3ccccc3Cl)[nH]n2)c(O)c1	–	–	–	–	–
NS(=O)(=O)c1ccc(N2N=C(c3ccccc3)CC2c2cccc(F)c2)cc1 (stereo not given)	–	–	–	–	–
COc1ccc(/C=C2\C(=O)ON=C2c2ccccc2)cc1	–	–	–	–	–
O=C(CCC(=O)OCC(=O)c1cccc([N+](=O)[O-])c1)Nc1ccccc1Cl	-7	–	–	–	–
CC1CCN(c2cc(C#N)c(C#N)cc2[N+](=O)[O-])CC1	–	–	11	–	–
CS(=O)(=O)c1cccc(C(=O)N(CCc2ccccc2)Cc2cccs2)c1	–	–	–	–	–
CCOC(=O)/C(C#N)=N/Nc1ccc(S(=O)(=O)N2CCc3ccccc32)cc1	-4.5	–	–	–	–
CCCCN1C(=O)C2(NNc3ccccc3O2)c2ccccc21 (stereo not given)	-6.05	–	–	–	–
COc1ccc(/C=N/Nc2nnc(Cc3ccccc3)c(=O)[nH]2)cc1	–	–	–	27.8	–
COc1cc(/C=C2\C(=N)N3N=C(S(C)(=O)=O)SC3=NC2=O)ccc1OCCOc1ccc(C)cc1	–	-7.2	–	–	–
COc1ccc(Cl)cc1C(=O)NNC(=S)NC(=O)c1cc(-c2ccccc2)nc2ccccc12	-6.5	-9.8	–	–	–
COc1ccc(C2CC2C(C)=O)cc1 (stereo not given)	–	–	–	30.3	–
CCOc1ccc(NC(=O)C2C3CC/C=C\CCC32)cc1 (stereo not given)	–	–	–	–	–
COc1cccc(CNc2nc(-c3cccnc3)nc3ccccc23)c1	–	–	–	–	–
Cc1sc2ncnc(N3CCC(C(=O)N(C)CC(=O)Nc4ccc(Cl)c(C(F)(F)F)c4)CC3)c2c1C	–	–	–	–	–
CN(Cc1cnn(C)c1)C(=O)C1CCC(=O)N(Cc2ccc(Cl)cc2)C1 (stereo not given)	–	–	–	–	–
Cc1nc2ccc([N+](=O)[O-])cc2c(=O)n1Cc1ccc(F)cc1	–	–	–	–	–
Cc1ccccc1/C=C/c1nc2ccccc2c(=O)n1Cc1ccccc1	–	-7.4	–	–	–
N/C(=N\OC(=O)C1CCCCC1)c1ccc(Br)cc1	–	–	–	–	–
NC(=O)C1CCN(C2=C(NS(=O)(=O)c3ccc(Cl)cc3)C(=O)c3ccccc3C2=O)CC1	–	–	9.92	–	–
O=C(NCc1ccc2c(c1)OCO2)c1cc([N+](=O)[O-])ccc1N1CCCCC1	–	-7.37	–	–	–
CCOC(=O)CC1C(=O)NCCN1c1nc2ccc(C)cn2c(=O)c1/C=C1\SC(=S)N(CC(C)C)C1=O (stereo not given)	–	–	–	103	–
SMILES	MrgX1 antagonist	RGS4 act	MrgX1 PAM	MrgX1 ag	RGS4 block
C#Cc1ccc([C@H]2C=C(C(=O)N3CCN(Cc4ccc5c(c4)OCO5)CC3)O[C@@H](OCC)[C@@H]2CCCO)cc1	–	–	–	–	–
Cc1c2cnn(CC(=O)NCCN3CCOCC3)c(=O)c2c(C)n1Cc1ccc(F)cc1	-5.8	–	–	–	–
Cc1cc(Cn2nc(C(=O)NCC3CC3)cc2-c2ccccc2)on1	–	–	–	–	–
CCCCOP(=O)(c1ccc(N(C)C)cc1)C(Nc1ccccc1)c1ccccc1 (stereo not given)	–	-7.29	–	–	–
C/C(=N\NC(=S)NCc1ccccc1)c1ccco1	–	–	8.1	–	–
COc1ccc(OC)c(/C=C2\SC(=S)N(C(C(=O)O)c3ccccc3)C2=O)c1 (stereo not given)	–	–	–	53.3	–
CCOCCCNC(=O)CSc1nc2nc(C)c(Cc3ccccc3)c(C)n2n1	–	–	–	–	–
O=C(NS(=O)(=O)c1ccccc1)c1ccccc1	–	–	–	–	–
Cc1nc2c3cc(Cl)ccc3n(CCN3CCCCC3)c2s1	–	–	11.4	–	–
CCOC(=O)c1oc2nc(CC(C)C)c3c(c2c1N)CCCC3	–	–	–	–	–
Cc1cc2cc(CCNC(=O)c3ccc(Br)o3)c(=O)[nH]c2cc1C	–	–	–	–	–
O=C(NCCCN1CCCC1)c1ccc2c(c1)N(Cc1ccccc1F)C(=O)c1ccccc1S2=O (stereo not given)	–	–	–	–	–
CC1CC(CC(C)C(=O)Nc2nncs2)C(=O)O1 (stereo not given)	–	–	–	–	–
N#Cc1nccnc1S(=O)(=O)c1cccs1	–	-7.83	–	–	–
CCCCCCCCCC[n+]1cccc2c3ccccc3ccc21	·	-10	·	·	–
CCOc1cc(/C=C2\N=C(SC(C)C(N)=O)N(c3ccc(OC(F)F)cc3)C2=O)ccc1O (stereo not given)	–	–	11.4	–	–
CS(=O)(=O)C1=NSC2=NC(=O)/C(=C\c3ccc(OC(=O)c4ccco4)cc3)C(=N)N21	–	–	25	–	–
CCCOC(=O)c1ccc(Oc2coc3c(CN(CC)CC)c(O)ccc3c2=O)cc1	–	-8.6	–	–	–
CCOc1ccc(CCNC(=O)c2ccc3c(=O)[nH]c4c(C(=O)NC(C)C)sc(=S)n4c3c2)cc1	-9.2	–	–	–	–
COc1ccc(C(=O)CSC#N)cc1OC	–	–	–	35	–
CC1(C)Cc2ccccc2-c2nc(NCCO)n(-c3ccccc3)c(=O)c21	–	–	–	–	–
O=C(NCc1ccco1)c1cc2c(s1)CCCCC2	–	-7.1	–	–	–
COc1ccc(OC)c(C2C(C#N)=C(N)Oc3c2c(C)nn3-c2ccc(C)cc2)c1 (stereo not given)	–	–	–	–	–
COCCNC(=O)CCc1nnc2ccc(N3CCC(C)CC3)nn12	–	–	–	–	–
CCOC(=O)CC1C(=O)NCCN1c1nc2ccc(C)cn2c(=O)c1/C=C1\SC(=S)N(C(C)CC)C1=O (stereo not given)	–	–	–	108	–
